From ChEMBL document CHEMBL3425411, “Synthesis of β-Carboline-Based N-Heterocyclic Carbenes and Their Antiproliferative and Antimetastatic Activities against Human Breast Cancer Cells” (J Med Chem, 2015)

Tests used:
Format in all cases: functional, cell-based
[1] = Cytotoxicity against human H1299 cells assessed as growth inhibition after 24 to 72 hrs by MTT assay; details: NCI-H1299
How it was run: (§1)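 About 5000 cells/well were grown 24 h in RPMI-1640 with 10% FBS, then given fresh medium with compound at various concentrations (from 10 mM DMSO stocks) for 24, 48 and 72 h. MTT (5 mg/mL stock) was added for 2 h and formazan dissolved in DMSO. Absorbance was read at 595 nm and expressed as percent proliferation versus DMSO control.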

MDA-MB-231 = assay: Cytotoxicity against human MDA-MB-231 cells assessed as growth inhibition after 24 to 72 hrs by MTT assay; how it was run: as §1
MCF7 = assay: Cytotoxicity against human MCF7 cells assessed as growth inhibition after 24 to 72 hrs by MTT assay; how it was run: as §1
MDA-MB-468 = assay: Cytotoxicity against human MDA-MB-468 cells assessed as growth inhibition after 24 to 72 hrs by MTT assay; how it was run: as §1

| SMILES | IC50 [1] [µM] | IC50 (MDA-MB-231) [µM] | IC50 (MCF7) [µM] | IC50 (MDA-MB-468) [µM] |
| --- | --- | --- | --- | --- |
| COC(=O)c1cc2c3ccccc3[nH]c2c2cn(C3CC3)c[n+]12 | > 30 | > 30 | > 30 | > 30 |
| COC(=O)c1cc2c3ccccc3[nH]c2c2cn(-c3ccccc3)c[n+]12 | 8.87 | > 30 | > 30 | 5.82 |
| CCN(CC)CCn1cc2c3[nH]c4ccccc4c3cc(C(=O)OC)[n+]2c1 | > 30 | > 30 | > 30 | > 30 |
| COC(=O)c1cc2c3ccccc3[nH]c2c2cn(-c3ccc(C)cc3Cl)c[n+]12 | > 30 | 14 | > 30 | > 30 |
| COC(=O)c1cc2c3ccccc3[nH]c2c2cn(C34CC5CC(CC(C5)C3)C4)c[n+]12 | > 30 | > 30 | > 30 | > 30 |
| COC(=O)c1cc2c3ccccc3[nH]c2c2cn(-c3ccc(Cl)cc3)c[n+]12 | 15.4 | 9.38 | 25.7 | 10.2 |
| COC(=O)c1cc2c3ccccc3[nH]c2c2cn(C3CCCCC3)c[n+]12 | > 30 | > 30 | > 30 | 18.2 |
| COC(=O)c1cc2c3ccccc3[nH]c2c2cn(-c3ccccc3I)c[n+]12 | 6.46 | 7.8 | 5.96 | 8.02 |
| COC(=O)c1cc2c3ccccc3[nH]c2c2cn(-c3ccccc3Br)c[n+]12 | > 30 | 20.7 | > 30 | 11 |
| COC(=O)c1cc2c3ccccc3[nH]c2c2cn(-c3ccc(F)cc3Br)c[n+]12 | 16.4 | 10.8 | 13.3 | 9.51 |
| COC(=O)c1cc2c3ccccc3[nH]c2c2cn(CCc3ccccc3)c[n+]12 | > 30 | > 30 | > 30 | > 30 |
| COC(=O)c1cc2c3ccccc3[nH]c2c2cn(Cc3ccccc3)c[n+]12 | 23.7 | 11.8 | 6.26 | > 9.27 |
| COC(=O)c1cc2c3ccccc3[nH]c2c2cn(-c3cccc(C(F)(F)F)c3)c[n+]12 | 10.9 | 14.6 | > 30 | 10.5 |
| COC(=O)c1cc2c3ccccc3n(Cc3cc(OC)c(OC)c(OC)c3)c2c2cn(-c3ccc(Cl)cc3)c[n+]12 | > 30 | > 30 | > 30 | > 30 |
| COC(=O)c1cc2c3ccccc3[nH]c2c2cn(Cc3ccc(C)cc3)c[n+]12 | > 30 | 11.2 | > 30 | > 30 |
| COC(=O)c1cc2c3ccccc3[nH]c2c2cn(-c3ccc(OC)c(OC)c3)c[n+]12 | 16.4 | 29.9 | > 30 | 11.5 |
| C=CCn1cc2c3[nH]c4ccccc4c3cc(C(=O)OC)[n+]2c1 | > 30 | 23 | > 30 | > 30 |
| COC(=O)c1cc2c3ccccc3[nH]c2c2cn(-c3cccc(Br)c3)c[n+]12 | 26.9 | 17.9 | > 30 | 15.1 |
| COC(=O)c1cc2c3ccccc3[nH]c2c2cn(-c3ccc(Cl)cc3C)c[n+]12 | > 30 | 23.4 | > 30 | 20.2 |
| COC(=O)c1cc2c3ccccc3[nH]c2c2cn(Cc3ccc(F)cc3)c[n+]12 | > 30 | 12.8 | > 30 | > 30 |
